Data: article PMC6916675 (Cancer Management and Research, 2019)
“Also recorded” adds a separate entry of the source.

What was measured:
[1] = Safety and tolerability in Phase I patients; type: in vivo, human
[2] = Urinary excretion of CC-115; type: in vivo, human; details: for Fe (fraction excreted unchanged in urine), mean (CV%) / Urine Ae24, mean (CV%): first dose
mTORC1 (p4E-BP1.T37/T46) = assay: p4E-BP1 biomarker inhibition in stimulated blood monocytes; type: in vivo, human
How it was run: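 Blood sampled predose and up to 5 hrs postdose on cycle 1 days 1 and 15, plus around tumour biopsy (days 15–21). Markers: p4E-BP1 T37/T46 (mTORC1) and pAKT S473 (mTORC2). In Part B, CD14+ monocytes were stimulated with anti-IgD plus lipopolysaccharide (37°C, 15 min) and analysed by flow cytometry. Signal was expressed as molecules of equivalent fluorescein.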

pAKT = assay: Immunohistochemistry of paired tumor biopsies, pAKT; type: in vivo, human; details: before treatment vs after approximately 15 days of treatment
[3] = Distribution of CC-115 to GBM tumor tissue; type: in vivo; details: human, GBM tumor tissue and plasma, oral, 10 mg BID
[4] = Bioavailability/food effect; type: in vivo, human; details: single oral dose with high-fat meal vs fasted
[5] = system: advanced solid or hematologic malignancies; assay: Antitumor efficacy; type: in vivo, human
How it was run: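 Investigators assessed response by RECIST 1.1, RANO, updated IWCLL or PCWG2 criteria. Solid tumours were restaged by CT or MRI after cycles 2, 4, 6, 9 and 12, every 6 cycles thereafter, and at end of treatment. Patients meeting IWCLL criteria but with persistent lymphocytosis were classed non-IWCLL. Best overall response frequency was tabulated. BA/FE substudy: 12 solid-tumour patients (GBM excluded).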

[6] = Part A, efficacy evaluable n=39

CCN1C(=O)CNc2ncc(-c3ccc(-c4nc[nH]n4)nc3C)nc21 [CC-115]
Drug-related AE: diarrhea ([1]; Part A): 25% | Drug-related AE: fatigue ([1]; Part A): 50% | Drug-related AE: hyperglycemia ([1]; Part A): 23% | Drug-related AE: nausea ([1]; Part A): 41% | Drug-related AE: vomiting ([1]; Part A): 41% | Grade 3 toxicities, patients ([1]; Part A): 41% | Grade 3 toxicity: fatigue ([1]; Part A): 7% | Grade 3 toxicity: hypertriglyceridemia ([1]; Part A): 5% | Grade 3 toxicity: hypophosphatemia ([1]; Part A): 7% | Grade 3 toxicity: maculopapular rash ([1]; Part A): 5% | Grade 3 toxicity: stomatitis ([1]; Part A): 5% | Patients requiring dose reduction from initially assigned dose levels ([1]; Part A): 39% | Patients requiring drug interruption ([1]; Part A): 93% | Patients who discontinued treatment due to AEs ([1]; Part A): 7% | Patients with ≥1 drug-related AE ([1]; Part A): 93% | Dose-limiting toxicities (increased transaminases and stomatitis) ([1]; Part A, 15 mg BID): 2 DLTs | Dose-limiting toxicity (thrombocytopenia), patients ([1]; Part A, 16 mg QD): 1 patient | Dose-limiting toxicity (stomatitis), patients ([1]; Part A, 25 mg QD): 1 patient | Dose-limiting toxicities (hyperglycemia, asthenia, and fatigue), patients ([1]; Part A, 40 mg QD): 2 of 6 patients | Maximum-tolerated dose (MTD) ([1]; Part A, once-daily schedule): 25 mg QD | Non-tolerated dose (NTD) ([1]; Part A, once-daily schedule): 40 mg QD | Maximum-tolerated dose (MTD) ([1]; Part A, twice-daily schedule): 10 mg BID | Non-tolerated dose (NTD) ([1]; Part A, twice-daily schedule): 15 mg BID | Patients requiring ≥1 dose reduction, range over cohorts ([1]; Part B overall): 40–93% | Patients with dose reductions ([1]; Part B, GBM): 93% | Excreted in urine ([2]; Part A): Less than 1% | Fe (fraction excreted unchanged in urine), mean (CV%) ([2]; 8 mg QD, n = 6): 0.25 (66) % | Urine Ae24, mean (CV%) ([2]; 8 mg QD, n = 6): 19,748 (66) ng | Fe (fraction excreted unchanged in urine), mean (CV%) ([2]; 10 mg BID, n = 6): 0.53 (108) % | Urine Ae24, mean (CV%) ([2]; 10 mg BID, n = 6): 53,259 (108) ng | Fe (fraction excreted unchanged in urine), mean (CV%) ([2]; 15 mg BID, n = 6): 0.72 (53) % | Urine Ae24, mean (CV%) ([2]; 15 mg BID, n = 6): 107,283 (53) ng | Fe (fraction excreted unchanged in urine), mean (CV%) ([2]; 16 mg QD, n = 6): 0.33 (108) % | Urine Ae24, mean (CV%) ([2]; 16 mg QD, n = 6): 52,491 (108) ng | Fe (fraction excreted unchanged in urine), mean (CV%) ([2]; 25 mg QD, n = 7): 0.41 (79) % | Urine Ae24, mean (CV%) ([2]; 25 mg QD, n = 7): 103,312 (79) ng | Fe (fraction excreted unchanged in urine), mean (CV%) ([2]; 40 mg QD, n = 6): 0.34 (55) % | Urine Ae24, mean (CV%) ([2]; 40 mg QD, n = 6): 136,157 (55) ng | Median biomarker (p4E-BP1) (mTORC1 (p4E-BP1.T37/T46); 10 mg BID cohort, after 3 hrs): 35% | Dose above which mTORC1 (p4E-BP1) was inhibited in peripheral blood monocytes (mTORC1 (p4E-BP1.T37/T46); Part A, repeat once-daily administration): > 4 mg QD | Median decrease of p4E-BP1 (mTORC1 (p4E-BP1.T37/T46); Part B, 10 mg BID, day 15): 34% | Inhibition of p4E-BP1 (mTORC1 (p4E-BP1.T37/T46); patient with endometrial cancer (complete response)): 51% | Time for which p4E-BP1 inhibition was sustained (mTORC1 (p4E-BP1.T37/T46); postdose): at least 5 hrs | Inhibition of pAKT in paired tumor biopsies (pAKT): Moderate, not statistically significant, inhibition | Kp [3]: 0.713 | Decrease in Cmax on co-administration of the tablet with food [4]: ~ 40% | Delay in Tmax on co-administration of the tablet with food [4]: 3.5 h | Total exposure (AUC∞) fed versus fasted [4]: similar; also recorded: comparable | Stable disease, patients ([5]; BA/FE substudy): 4 patients | Partial response (unconfirmed), patients ([5]; BA/FE substudy, breast carcinoma (5 patients)): 2 patients | Stable disease, patients ([5]; BA/FE substudy, breast malignancies): 1 patients | Stable disease, patients ([5]; BA/FE substudy, ovarian malignancies): 2 patients | Stable disease, patients ([5]; BA/FE substudy, rectal malignancies): 1 patients | Disease control rate (DCR) [5, 6]: 51% | Overall response rate (ORR) [5, 6]: 5%
